Reference: ChEMBL document CHEMBL3352181, “Novel phenyl and pyridyl substituted derivatives of isoindolines: Synthesis, antitumor activity and DNA binding features” (Eur J Med Chem, 2014)
pIC50: −log10 of the molar value. Activity calls are given as the source filed them. The rule behind the calls is not given here.

Assays:
HepG2 [1] = assay: Induction of cell cycle arrest on human HepG2 cells assessed as accumulation at G2/M phase at 50 uM after 24 hrs by propidium iodide staining based flow cytometry (reference value: 31.7 +/- 1.9%); type: functional
HepG2 [2] = assay: Induction of cell cycle arrest on human HepG2 cells assessed as accumulation at G1 phase at 20 uM after 48 hrs by propidium iodide staining based flow cytometry (reference value: 55.0 +/- 4.8%); type: functional
HepG2 [3] = assay: Induction of cell cycle arrest on human HepG2 cells assessed as accumulation at G2/M phase at 20 uM after 48 hrs by propidium iodide staining based flow cytometry (reference value: 45.0 +/- 4.8%); type: functional
[4] = target: T1, DNA topoisomerase 1 (Homo sapiens) (UniProt P11387); assay: Inhibition of human topoisomerase 1 assessed as topoisomerase poison activity by measuring generation of open circular DNA using supercoiled pUC19 DNA at 5 to 50 uM by agarose gel electrophoresis
T1 sequence (whole entry): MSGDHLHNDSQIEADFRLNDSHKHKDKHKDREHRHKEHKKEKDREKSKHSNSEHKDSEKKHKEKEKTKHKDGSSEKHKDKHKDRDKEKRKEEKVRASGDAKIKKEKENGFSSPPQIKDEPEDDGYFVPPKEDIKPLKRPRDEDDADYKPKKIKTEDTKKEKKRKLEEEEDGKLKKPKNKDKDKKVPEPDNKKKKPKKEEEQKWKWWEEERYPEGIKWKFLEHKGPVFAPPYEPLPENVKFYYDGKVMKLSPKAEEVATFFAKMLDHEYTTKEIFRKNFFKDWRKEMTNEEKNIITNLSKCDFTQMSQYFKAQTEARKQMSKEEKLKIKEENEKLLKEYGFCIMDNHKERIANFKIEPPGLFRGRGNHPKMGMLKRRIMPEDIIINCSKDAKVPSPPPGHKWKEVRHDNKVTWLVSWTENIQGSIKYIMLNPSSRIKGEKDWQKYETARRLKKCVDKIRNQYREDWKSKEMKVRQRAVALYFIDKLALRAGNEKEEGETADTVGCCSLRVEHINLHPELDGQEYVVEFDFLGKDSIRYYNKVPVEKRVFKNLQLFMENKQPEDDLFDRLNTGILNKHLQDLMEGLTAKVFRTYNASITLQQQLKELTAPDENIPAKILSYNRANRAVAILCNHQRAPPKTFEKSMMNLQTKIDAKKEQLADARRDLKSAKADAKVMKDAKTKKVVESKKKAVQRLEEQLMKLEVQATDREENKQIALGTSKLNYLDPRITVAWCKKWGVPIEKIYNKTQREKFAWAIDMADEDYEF
Summary of the method: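 Supercoiled pUC19 plasmid was incubated with human topoisomerase I and graded compound concentrations. Reactions were stopped with SDS and proteinase K. DNA forms were resolved on 1% agarose in TBE (2 h, 120 V), post-stained with ethidium bromide and photographed under UV. Poisoning was read as appearance of nicked DNA, with camptothecin as the positive control.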

HepG2 [5] = assay: Induction of cell cycle arrest on human HepG2 cells assessed as accumulation at subG1 phase at 50 uM after 48 hrs by propidium iodide staining based flow cytometry (reference value: 2.8 +/- 0.3%); type: functional
Summary of the method: (§1)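 HepG2 or SW620 cells were seeded at 25000 per well. After 24 h they were treated, then harvested 24 or 48 h later. Attached cells were trypsinized, pooled with floating cells, PBS-washed and fixed in 70% ethanol. Cells were stained with PI 1 µg/mL plus RNase A 0.2 µg/mL, and 10 000 events were acquired by flow cytometry. Phase percentages come from DNA histograms, in duplicate, with ANOVA at p < 0.05.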

HepG2 [6] = assay: Induction of cell cycle arrest on human HepG2 cells assessed as accumulation at S phase at 20 uM after 48 hrs by propidium iodide staining based flow cytometry (reference value: 0 +/- 0%); type: functional; summary of the method: as §1
HepG2 [7] = assay: Induction of cell cycle arrest on human HepG2 cells assessed as accumulation at G2/M phase at 50 uM after 48 hrs by propidium iodide staining based flow cytometry (reference value: 45.0 +/- 4.8%); type: functional
HepG2 [8] = assay: Induction of apoptosis in human HepG2 cells assessed as induction of cytoplasmic shrinkage at 25 uM after 24 hrs by Annexin V-Fluos staining based fluorescent microscopy; type: functional, cell-based
Summary of the method: (§2)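 Cells seeded on chamber slides at 4000 per well and treated 24 h (HepG2 at 25 or 50 µM; SW620 at 50 µM). Incubated 15 min with Annexin V-Fluos reagent plus propidium iodide, washed in PBS, and examined by fluorescence microscopy for morphology and labelling.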

HepG2 [9] = assay: Induction of cell cycle arrest on human HepG2 cells assessed as accumulation at subG1 phase at 50 uM after 24 hrs by propidium iodide staining based flow cytometry (reference value: 3.1 +/- 0.9%); type: functional; summary of the method: as §1
MCF7 = assay: Antiproliferative activity against human MCF7 cells assessed as inhibition of cell proliferation after 72 hrs by MTT assay; type: functional, cell-based
Summary of the method: (§3)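 Cells grown as monolayers in DMEM with 10% FBS, 2 mM L-glutamine, penicillin/streptomycin, 37 °C, 5% CO2. Seeded at 5000/well on day 0. Compounds added after 24 h as five serial dilutions (0,01 to 100 µM), DMSO ≤0.1%, then 72 h. MTT read-out converted to percentage growth. IC50 by linear regression; quadruplicates in three experiments.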

HepG2 [10] = assay: Induction of cell cycle arrest on human HepG2 cells assessed as accumulation at G1 phase at 20 uM after 24 hrs by propidium iodide staining based flow cytometry (reference value: 59.7 +/- 0.9%); type: functional
HepG2 [11] = assay: Induction of cell cycle arrest on human HepG2 cells assessed as accumulation at S phase at 50 uM after 48 hrs by propidium iodide staining based flow cytometry (reference value: 0 +/- 0%); type: functional; summary of the method: as §1
HepG2 [12] = assay: Antiproliferative activity against human HepG2 cells assessed as inhibition of cell proliferation after 72 hrs by MTT assay; type: functional, cell-based; summary of the method: as §3
BJ = assay: Antiproliferative activity against human BJ cells assessed as inhibition of cell proliferation after 72 hrs by MTT assay; type: cell-based; conditions: 72 h; summary of the method: as §3
HepG2 [13] = assay: Induction of cell cycle arrest on human HepG2 cells assessed as accumulation at G1 phase at 50 uM after 48 hrs by propidium iodide staining based flow cytometry (reference value: 55.0 +/- 4.8%); type: functional
HepG2 [14] = assay: Induction of cell cycle arrest on human HepG2 cells assessed as accumulation at G1 phase at 50 uM after 24 hrs by propidium iodide staining based flow cytometry (reference value: 59.7 +/- 0.9%); type: functional
Nucleic Acid = assay: Induction of DNA intercalation in supercoiled pUC19 DNA in presence of human topoisomerase 1 assessed as effect on topoisomerase 1-mediated DNA relaxation at 5 to 50 uM by agarose gel electrophoresis; type: nucleic-acid assay; conditions: Escherichia coli
Summary of the method: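 Supercoiled pUC19 incubated with human topoisomerase I and graded compound concentrations. Stopped with SDS/proteinase K. DNA forms resolved on 1% agarose in TBE, 2 h at 120 V, stained post-run with ethidium bromide and viewed under UV. Camptothecin was the topo I poison control.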

HepG2 [15] = assay: Induction of apoptosis in human HepG2 cells assessed as apoptotic bodies at 25 uM after 24 hrs by Annexin V-Fluos staining based fluorescent microscopy; type: functional, cell-based; summary of the method: as §2
HepG2 [16] = assay: Induction of cell cycle arrest on human HepG2 cells assessed as accumulation at S phase at 20 uM after 24 hrs by propidium iodide staining based flow cytometry (reference value: 8.6 +/- 2.8%); type: functional
HeLa = assay: Antiproliferative activity against human HeLa cells assessed as inhibition of cell proliferation after 72 hrs by MTT assay; type: functional, cell-based; summary of the method: as §3
HepG2 [17] = assay: Induction of cell cycle arrest on human HepG2 cells assessed as accumulation at S phase at 50 uM after 24 hrs by propidium iodide staining based flow cytometry (reference value: 8.6 +/- 2.8%); type: functional; summary of the method: as §1
HepG2 [18] = assay: Induction of cell cycle arrest on human HepG2 cells assessed as accumulation at G2/M phase at 20 uM after 24 hrs by propidium iodide staining based flow cytometry (reference value: 31.7 +/- 1.9%); type: functional
HepG2 [19] = assay: Induction of cell cycle arrest on human HepG2 cells assessed as accumulation at subG1 phase at 20 uM after 24 hrs by propidium iodide staining based flow cytometry (reference value: 3.1 +/- 0.9%); type: functional; summary of the method: as §1
HepG2 [20] = assay: Induction of cell cycle arrest on human HepG2 cells assessed as accumulation at subG1 phase at 20 uM after 48 hrs by propidium iodide staining based flow cytometry (reference value: 2.8 +/- 0.3%); type: functional; summary of the method: as §1
SW-620 = assay: (§4) Antiproliferative activity against human SW620 cells assessed as inhibition of cell proliferation after 72 hrs by MTT assay; type: functional, cell-based; summary of the method: as §3
[21] = as §4; type: functional, cell-based, SW-620; conditions: Homo sapiens, SW-620, 72 h; summary of the method: as §3

**Q.** Which Activity (HepG2 [1]) does the source give for `O=[N+]([O-])c1ccc(/N=C2\c3ccccc3CN2c2ccc([N+](=O)[O-])cc2)cc1` here?
**A.** 17.4%

**Q.** And the Activity (HepG2 [2])?
**A.** 53.7%

**Q.** What about the Activity (HepG2 [3]) of the same molecule?
**A.** 44.9%

**Q.** What about the inhibition [4] of the same molecule?
**A.** inactive

**Q.** And the Activity (HepG2 [5])?
**A.** 4.3%

**Q.** And the Activity (HepG2 [6])?
**A.** 1.3%

**Q.** What about the Activity (HepG2 [7]) of the same molecule?
**A.** 39.4%

**Q.** And the Activity (HepG2 [8])?
**A.** Active

**Q.** And the Activity (HepG2 [9])?
**A.** 8.3%

**Q.** And the inhibition (MCF7)?
**A.** Dose-dependent effect

**Q.** What about the pIC50 (MCF7; Homo sapiens, MCF7, 72 h) of the same molecule?
**A.** 5.09

**Q.** What about the Activity (HepG2 [10]) of the same molecule?
**A.** 58.8%

**Q.** What about the Activity (HepG2 [11]) of the same molecule?
**A.** 0.8%

**Q.** What about the inhibition (HepG2 [12]) of the same molecule?
**A.** Dose-dependent effect

**Q.** And the pIC50 (HepG2 [12]; HepG2, 72 h)?
**A.** 5.02

**Q.** What about the pIC50 (BJ; Homo sapiens, BJ) of the same molecule?
**A.** 4.12

**Q.** And the “inhibition (INH)” value (BJ; human, bj)?
**A.** Dose-dependent effect

**Q.** What about the Activity (HepG2 [13]) of the same molecule?
**A.** 59.7%

**Q.** What about the Activity (HepG2 [14]) of the same molecule?
**A.** 55%

**Q.** What about the Activity (Nucleic Acid) of the same molecule?
**A.** inactive

**Q.** What about the Activity (HepG2 [15]) of the same molecule?
**A.** Active

**Q.** And the Activity (HepG2 [16])?
**A.** 25.6%

**Q.** And the inhibition (HeLa)?
**A.** Dose-dependent effect

**Q.** What about the pIC50 (HeLa; Homo sapiens, HeLa, 72 h) of the same molecule?
**A.** 5.11

**Q.** And the Activity (HepG2 [17])?
**A.** 27.6%

**Q.** What about the Activity (HepG2 [18]) of the same molecule?
**A.** 15.6%

**Q.** What about the Activity (HepG2 [19]) of the same molecule?
**A.** 6.6%

**Q.** What about the Activity (HepG2 [20]) of the same molecule?
**A.** 4.4%

**Q.** What about the inhibition (SW-620) of the same molecule?
**A.** Dose-dependent effect

**Q.** And the pIC50 [21]?
**A.** 4.48
